# Active and inactive are the calls of the source. No cut-off for these calls is given here.
# Experiments:
# Aspergillus nidulans [1] = test: Anifungal activity against Aspergillus nidulans MAD4096 assessed as growth inhibition after 72 hrs by Neubauer chamber analysis; format: functional, organism-based
# Method in brief: (§1)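 A. nidulans prototroph strains (wild type MAD4096; crzAΔ MAD4100) were point-inoculated with 10^3 conidia, counted by Neubauer chamber, onto 1 ml AMM. The medium contained inhibitor from a 50 mM DMSO stock added to the melted agar, with a matching DMSO control. Colonial growth was evaluated photographically after 72 h at 37°C.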
# [2] = biological target: Glycogen synthase kinase-3 beta (Homo sapiens, UniProt P49841); test: Inhibition of human recombinant GSK3beta expressed in Escherichia coli using GS-1 as substrate incubated for 20 mins by gamma[32P]ATP-based scintillation counting analysis
# Chain of Glycogen synthase kinase-3 beta (P49841 whole entry): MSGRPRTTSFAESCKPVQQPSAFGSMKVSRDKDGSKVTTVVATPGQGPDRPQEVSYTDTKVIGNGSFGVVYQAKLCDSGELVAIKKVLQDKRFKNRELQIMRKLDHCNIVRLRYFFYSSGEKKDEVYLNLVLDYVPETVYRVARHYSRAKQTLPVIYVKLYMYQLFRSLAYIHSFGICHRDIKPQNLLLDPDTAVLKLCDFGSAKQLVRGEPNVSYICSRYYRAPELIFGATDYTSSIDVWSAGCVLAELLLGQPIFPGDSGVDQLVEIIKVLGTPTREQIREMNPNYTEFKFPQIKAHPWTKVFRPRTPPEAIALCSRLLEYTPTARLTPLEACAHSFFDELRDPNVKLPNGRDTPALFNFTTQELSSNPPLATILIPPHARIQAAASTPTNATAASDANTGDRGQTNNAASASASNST
# Aspergillus nidulans [3] = test: Anifungal activity against Aspergillus nidulans MAD4100 deficient in crzA assessed as growth inhibition after 72 hrs by Neubauer chamber analysis; format: functional, organism-based; method in brief: as §1
# Aspergillus nidulans [4] = test: Anifungal activity against Aspergillus nidulans MAD4097 deficient in sltA assessed as growth inhibition after 72 hrs by Neubauer chamber analysis; format: functional, organism-based
# Method in brief: (§2)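 A. nidulans sltA-deleted prototroph MAD4097, alongside wild-type MAD4096 and crzA-null MAD4100, tested on solid minimal medium (AMM) containing increasing inhibitor concentrations, added from DMSO stock (stock 50 mM); equal DMSO in control medium. 10^3 spores (Neubauer chamber count) centrally inoculated per well; 37°C for 72 h, colonies then photographed and colonial growth evaluated.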
# Aspergillus fumigatus [5] = test: Anifungal activity against Aspergillus fumigatus CBS144 assessed as growth inhibition at 5 uM after 48 to 72 hrs by Neubauer chamber analysis; format: functional, organism-based
# Method in brief: (§3)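 Wild-type prototroph A. fumigatus strains (CM237, AF293, CBS144) grown on solid minimal medium (AMM) with inhibitor added from DMSO stock (stock 50 mM); DMSO-only medium as control. 10^3 spores (counted by Neubauer chamber) centrally point-inoculated per well; incubated at 37°C, colonial growth scored after 48 and 72 h.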
# Aspergillus fumigatus [6] = test: Anifungal activity against Aspergillus fumigatus CM237 assessed as growth inhibition at 5 uM after 72 hrs by Neubauer chamber analysis; format: functional, organism-based; method in brief: as §3
# Aspergillus fumigatus [7] = test: Anifungal activity against Aspergillus fumigatus AF293 assessed as growth inhibition at 5 uM after 72 hrs by Neubauer chamber analysis; format: functional; method in brief: as §3
# Aspergillus fumigatus [8] = test: Anifungal activity against Aspergillus fumigatus CM237 assessed as growth inhibition at 5 uM after 48 hrs by Neubauer chamber analysis; format: functional, organism-based; method in brief: as §3
# Aspergillus fumigatus [9] = test: Anifungal activity against Aspergillus fumigatus AF293 assessed as growth inhibition at 5 uM after 48 hrs by Neubauer chamber analysis; format: functional; method in brief: as §3
# Aspergillus nidulans [10] = test: Anifungal activity against Aspergillus nidulans MAD4097 deficient in sltA assessed as reduction in colonial diameter at 50 uM after 72 hrs by Neubauer chamber analysis; format: functional, organism-based; method in brief: as §2
# Aspergillus fumigatus [11] = test: Anifungal activity against Aspergillus fumigatus CM237 assessed as growth inhibition at 100 uM after 48 to 72 hrs by Neubauer chamber analysis; format: functional, organism-based
# Method in brief: (§4)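 A. fumigatus wild-type prototroph conidia were used, 10^3 spores counted by Neubauer chamber and inoculated centrally onto 1 ml AMM. Inhibitors were dissolved in DMSO from 50 mM stocks and added to melted medium, with a DMSO-only control. Colonial growth was scored at 37°C after 48 and 72 h.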
# Aspergillus fumigatus [12] = test: Anifungal activity against Aspergillus fumigatus AF293 assessed as growth inhibition at 100 uM after 48 to 72 hrs by Neubauer chamber analysis; format: functional; method in brief: as §4
# Aspergillus fumigatus [13] = test: Anifungal activity against Aspergillus fumigatus CBS144 assessed as growth inhibition at 100 uM after 48 to 72 hrs by Neubauer chamber analysis; format: functional, organism-based; method in brief: as §4
# Aspergillus nidulans [14] = test: Anifungal activity against Aspergillus nidulans MAD4096 assessed as growth inhibition at 50 uM after 72 hrs by Neubauer chamber analysis; format: functional, organism-based; method in brief: as §1
# Aspergillus nidulans [15] = test: Anifungal activity against Aspergillus nidulans MAD4097 deficient in sltA assessed as reduction in colonial diameter at 10 uM after 72 hrs by Neubauer chamber analysis; format: functional; details: MAD4097, 72 h; method in brief: as §2
# Aspergillus fumigatus [16] = test: Anifungal activity against Aspergillus fumigatus CM237 assessed as growth inhibition at 50 uM after 48 to 72 hrs by Neubauer chamber analysis; format: functional, organism-based; method in brief: as §4
# Aspergillus fumigatus [17] = test: Anifungal activity against Aspergillus fumigatus AF293 assessed as growth inhibition at 50 uM after 48 to 72 hrs by Neubauer chamber analysis; format: functional; method in brief: as §4
# Aspergillus fumigatus [18] = test: Anifungal activity against Aspergillus fumigatus CBS144 assessed as growth inhibition at 50 uM after 48 to 72 hrs by Neubauer chamber analysis; format: functional, organism-based; method in brief: as §4
smiles,measurement,setting,value
COc1ccc(CNC(=O)Nc2nc(C)c(C(C)=O)s2)cc1,growth inhibition (GI),Aspergillus nidulans [1],inactive
same,IC50,[2],600 nM
same,growth inhibition (GI),Aspergillus nidulans [3],inactive
O=C(CCl)c1scc(Br)c1Br,growth inhibition (GI),Aspergillus nidulans [4],Active
same,growth inhibition (GI),Aspergillus nidulans [3],inactive
same,growth inhibition (GI),Aspergillus fumigatus [5],Active
same,growth inhibition (GI),Aspergillus fumigatus [6],inactive
same,growth inhibition (GI),Aspergillus fumigatus [7],inactive
same,growth inhibition (GI),Aspergillus fumigatus [8],Active
same,growth inhibition (GI),Aspergillus fumigatus [9],Active
CCCCCCCCCCCC(=O)NNC(=O)c1c(O)c2ccccc2n(CC)c1=O,growth inhibition (GI),Aspergillus nidulans [1],inactive
same,IC50,[2],2800 nM
same,growth inhibition (GI),Aspergillus nidulans [3],inactive
O=c1sn(-c2cccc3ccccc23)c(=O)n1Cc1ccccc1,growth inhibition (GI),Aspergillus nidulans [1],inactive
same,growth inhibition (GI),Aspergillus nidulans [3],inactive
same,inhibition,Aspergillus nidulans [10],Active
same,growth inhibition (GI),Aspergillus fumigatus [11],inactive
same,growth inhibition (GI),Aspergillus fumigatus [12],inactive
same,growth inhibition (GI),Aspergillus fumigatus [13],inactive
Cn1sc(=O)n(Cc2ccccc2)c1=O,growth inhibition (GI),Aspergillus nidulans [3],inactive
same,growth inhibition (GI),Aspergillus nidulans [14],Active
same,inhibition at 10 µM,Aspergillus nidulans [15],50%
same,growth inhibition (GI),Aspergillus fumigatus [16],Active
same,growth inhibition (GI),Aspergillus fumigatus [17],Active
same,growth inhibition (GI),Aspergillus fumigatus [18],Active

# — ChEMBL document CHEMBL3797022, “New applications for known drugs: Human glycogen synthase kinase 3 inhibitors as modulators of Aspergillus fumigatus growth” (Eur J Med Chem, 2016)
